The target of experiment [1] is T1, Lethal factor (Bacillus anthracis, UniProt P15917).
T1 sequence (P15917 whole entry): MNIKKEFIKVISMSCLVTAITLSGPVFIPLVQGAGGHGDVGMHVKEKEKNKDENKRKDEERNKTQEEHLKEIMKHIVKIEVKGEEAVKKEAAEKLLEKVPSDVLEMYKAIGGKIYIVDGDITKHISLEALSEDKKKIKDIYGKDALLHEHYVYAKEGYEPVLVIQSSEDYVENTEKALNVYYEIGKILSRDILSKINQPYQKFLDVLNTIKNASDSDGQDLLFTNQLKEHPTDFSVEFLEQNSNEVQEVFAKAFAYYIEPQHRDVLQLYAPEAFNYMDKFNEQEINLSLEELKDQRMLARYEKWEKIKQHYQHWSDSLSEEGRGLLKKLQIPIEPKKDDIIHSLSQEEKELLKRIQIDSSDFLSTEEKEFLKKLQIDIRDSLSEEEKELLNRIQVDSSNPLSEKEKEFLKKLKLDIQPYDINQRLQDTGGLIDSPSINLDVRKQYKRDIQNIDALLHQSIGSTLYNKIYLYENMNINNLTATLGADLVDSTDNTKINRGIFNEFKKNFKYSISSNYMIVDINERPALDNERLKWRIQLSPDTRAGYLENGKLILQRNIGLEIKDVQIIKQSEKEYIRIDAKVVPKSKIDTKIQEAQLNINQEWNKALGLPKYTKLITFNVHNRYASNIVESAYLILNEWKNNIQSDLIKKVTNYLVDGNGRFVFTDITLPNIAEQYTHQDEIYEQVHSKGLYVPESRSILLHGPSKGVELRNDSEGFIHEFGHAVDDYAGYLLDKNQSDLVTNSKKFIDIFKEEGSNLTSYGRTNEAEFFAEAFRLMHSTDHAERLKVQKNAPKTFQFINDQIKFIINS
Put plainly: Inhibition of Bacillus anthracis lethal factor assessed as MCA-KKVYPYPME[dnp]K amide cleavage after 30 mins by fluorescence plate reader analysis.

Experiment [2] deals with Botulinum neurotoxin type A (Clostridium botulinum, UniProt P0DPI0). Briefly: Inhibition of Clostridium bolulinum BoNT/A assessed as cleavage of MOCAc-Lys-Lys-Val-Tyr-Pro-Tyr-Pro-Met-Glu-Lys(Dnp)-NH2 after 40 mins by FRET assay. In outline:
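BoNT/A light chain (2 nM) in a 96-well FRET format. Reactions were stopped with acetic acid to 0.5% and cleaved-substrate fluorescence read at 485 nm with excitation at 398 nm. The same format served for IC50 and mechanism kinetics.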

Experiment [3] has as its target Matrix metalloproteinase-9 (Homo sapiens, UniProt P14780). Put plainly: Inhibition of human MMP-9 after 60 mins by FRET assay. In outline:
(§1)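 MMP-1 (38 nM) or MMP-9 (13 nM) with 50 fluorogenic substrate in 50 mM MOPS pH 6.0 and 0.05% NP-40, 37 °C for 60 min (linear range 90 min). Stopped with acetic acid (0.5% final); emission at 440 nm, excitation at 340 nm.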

The target of experiment [4] is T2, Interstitial collagenase (Homo sapiens, UniProt P03956).
T2 sequence (P03956 whole entry): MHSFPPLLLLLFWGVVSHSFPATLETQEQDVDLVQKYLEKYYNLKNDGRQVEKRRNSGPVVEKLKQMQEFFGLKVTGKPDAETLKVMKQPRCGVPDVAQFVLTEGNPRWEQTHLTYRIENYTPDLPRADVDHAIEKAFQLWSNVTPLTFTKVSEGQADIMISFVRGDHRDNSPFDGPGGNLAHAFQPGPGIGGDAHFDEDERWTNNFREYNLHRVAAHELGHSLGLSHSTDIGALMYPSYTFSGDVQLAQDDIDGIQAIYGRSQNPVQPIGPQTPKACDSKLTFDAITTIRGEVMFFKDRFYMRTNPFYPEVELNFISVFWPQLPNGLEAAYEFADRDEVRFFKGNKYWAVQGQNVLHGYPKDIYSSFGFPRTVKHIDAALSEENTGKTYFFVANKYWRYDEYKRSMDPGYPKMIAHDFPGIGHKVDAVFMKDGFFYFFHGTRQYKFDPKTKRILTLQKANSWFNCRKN
Briefly: Inhibition of human MMP-1 after 60 mins by FRET assay. The procedure, abridged:
as §1

Matrix metalloproteinase-9, sequence (P14780 whole entry): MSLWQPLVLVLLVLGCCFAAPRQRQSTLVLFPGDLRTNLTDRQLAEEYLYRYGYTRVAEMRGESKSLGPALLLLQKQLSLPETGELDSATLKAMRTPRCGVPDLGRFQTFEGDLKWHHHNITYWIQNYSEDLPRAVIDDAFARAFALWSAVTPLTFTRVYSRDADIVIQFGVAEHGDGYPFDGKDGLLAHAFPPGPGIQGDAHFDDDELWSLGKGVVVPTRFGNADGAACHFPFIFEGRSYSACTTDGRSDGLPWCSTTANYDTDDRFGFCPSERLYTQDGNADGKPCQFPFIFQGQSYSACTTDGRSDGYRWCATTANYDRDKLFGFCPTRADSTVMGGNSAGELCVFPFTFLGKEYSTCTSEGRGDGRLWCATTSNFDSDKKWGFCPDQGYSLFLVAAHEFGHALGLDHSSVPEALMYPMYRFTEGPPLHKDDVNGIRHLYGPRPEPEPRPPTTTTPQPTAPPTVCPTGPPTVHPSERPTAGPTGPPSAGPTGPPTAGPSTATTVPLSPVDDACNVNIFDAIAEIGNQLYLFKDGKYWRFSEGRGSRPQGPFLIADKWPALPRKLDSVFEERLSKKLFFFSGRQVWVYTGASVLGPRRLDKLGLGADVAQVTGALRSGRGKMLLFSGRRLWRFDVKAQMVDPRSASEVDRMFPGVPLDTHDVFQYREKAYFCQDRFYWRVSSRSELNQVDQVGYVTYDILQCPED
Botulinum neurotoxin type A, sequence (P0DPI0 2-448 limits assumed): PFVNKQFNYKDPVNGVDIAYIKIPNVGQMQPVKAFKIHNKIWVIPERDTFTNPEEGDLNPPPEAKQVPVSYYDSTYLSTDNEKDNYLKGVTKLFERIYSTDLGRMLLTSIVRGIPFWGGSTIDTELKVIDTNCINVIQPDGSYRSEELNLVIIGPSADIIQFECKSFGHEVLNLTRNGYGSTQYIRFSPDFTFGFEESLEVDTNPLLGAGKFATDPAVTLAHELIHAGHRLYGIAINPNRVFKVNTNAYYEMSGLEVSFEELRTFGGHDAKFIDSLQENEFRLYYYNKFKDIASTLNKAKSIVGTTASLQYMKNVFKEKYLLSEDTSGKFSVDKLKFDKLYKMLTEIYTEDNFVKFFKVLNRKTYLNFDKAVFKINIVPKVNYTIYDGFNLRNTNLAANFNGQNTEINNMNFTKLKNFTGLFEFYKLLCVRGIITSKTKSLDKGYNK

As to `COc1cc(Cl)ccc1CCC(=O)Nc1ccc2nc(C)cc(N)c2c1`, the IC50 in experiment [1] is 78 µM; in experiment [2], greater than 100 µM.

In the case of `Cc1cc(N)c2cc(NC(=O)c3cccc(C(=O)c4ccccc4)c3)ccc2n1`, the 50% inhibitory concentration (IC50) was 73 µM in experiment [1] and greater than 100 µM in experiment [2].

With `Cc1cc(N)c2cc(NC(=O)CCc3ccccc3)ccc2n1`, the half-maximal inhibitory concentration (IC50) in experiment [1] and in experiment [2] was greater than 100 µM each time.

For `Cc1cc(N)c2cc(NC(=O)c3cccc(N(C)C)c3)ccc2n1`, the IC50 in experiment [1] and in experiment [2] was greater than 100 µM throughout.

With `Cc1cc(N)c2cc(NC(=O)Cc3ccccc3Cl)ccc2n1`, the half-inhibitory concentration (IC50) in experiment [1] and in experiment [2] was greater than 100 µM throughout.

For `Cc1cc(N)c2cc(NC(=O)NCc3ccccc3Cl)ccc2n1`, the IC50 in experiment [1] was 61 µM; in experiment [2], greater than 100 µM.

For `Cc1cc(N)c2cc(NC(=O)Nc3ccc4c(c3)OCO4)ccc2n1`, the IC50 was greater than 100 µM in experiment [1] and 41 µM in experiment [2].

As for `COc1ccc(OC)c(CCC(=O)Nc2ccc3nc(C)cc(N)c3c2)c1`, the IC50 in experiment [1] and in experiment [2] was greater than 100 µM throughout.

For `COc1ccccc1/C=C/C(=O)Nc1ccc2nc(C)cc(N)c2c1`, the IC50 in experiment [1] was 46 µM; in experiment [2] it was greater than 100 µM; in experiment [3], greater than 100 µM; in experiment [4] it was greater than 100 µM.

For the molecule `Cc1cc(N)c2cc(NC(=O)c3ccc(-c4cccc5cccnc45)cc3)ccc2n1`, the concentration for half-maximal inhibition (IC50) in experiment [1] was 11 µM; in experiment [2], 65 µM; in experiment [3], 17 µM; in experiment [4] it was greater than 100 µM.

Turning to `Cc1cc(N)c2cc(NC(=O)c3ccc(-c4cccc5ncccc45)cc3)ccc2n1`, the concentration for half-maximal inhibition (IC50) stood at 10 µM in experiment [1] and 34 µM in experiment [2].

For the molecule `COc1ccc(Br)cc1CCC(=O)Nc1ccc2nc(C)cc(N)c2c1`, the half-inhibitory concentration (IC50) in experiment [1] and in experiment [2] was greater than 100 µM throughout.

Consider `Cc1cc(N)c2cc(NC(=O)Nc3ccc(C(C)C)cc3)ccc2n1`, for which the IC50 in experiment [1] came to 83 µM; in experiment [2], 62 µM.

`Cc1cc(N)c2cc(NC(=O)CCc3ccccc3C)ccc2n1`: the IC50 in experiment [1] and in experiment [2] was greater than 100 µM in each case.

As to `Cc1cc(N)c2cc(NC(=O)Nc3ccc(C(=O)c4ccccc4)cc3)ccc2n1`, the IC50 in experiment [1] was 26 µM; in experiment [2], 67 µM; in experiment [3], greater than 100 µM; in experiment [4] it was greater than 100 µM.

Consider `COc1ccncc1CCC(=O)Nc1ccc2nc(C)cc(N)c2c1`, for which the results for the IC50 in experiment [1] and in experiment [2] were greater than 50 µM and greater than 100 µM, respectively.

As to `COc1ccc(CCC(=O)Nc2ccc3nc(C)cc(N)c3c2)cc1`, the IC50 in experiment [1] and in experiment [2] was greater than 100 µM each time.

For the molecule `Cc1cc(N)c2cc(NC(=O)CCc3ccccc3C(F)(F)F)ccc2n1`, the half-maximal inhibitory concentration (IC50) in experiment [1] is 38 µM; in experiment [2], greater than 100 µM; in experiment [3], greater than 100 µM; in experiment [4], greater than 100 µM.

With `Cc1cc(N)c2cc(NC(=O)c3cccc(-c4cccc5ncccc45)c3)ccc2n1`, the concentration for half-maximal inhibition (IC50) in experiment [1] amounted to 33 µM; in experiment [2], 68 µM; in experiment [3] it was 50 µM; in experiment [4] it was 65 µM.

In the case of `Cc1cc(N)c2cc(NC(=O)Nc3ccc(-c4ccccc4)cc3)ccc2n1`, the half-maximal inhibitory concentration (IC50) in experiment [1] and in experiment [2] was 79 µM throughout.

On to `COc1cccc(CCC(=O)Nc2ccc3nc(C)cc(N)c3c2)c1`, for which the IC50 in experiment [1] and in experiment [2] was greater than 100 µM throughout.

In the case of `COc1cccc(CCC(=O)Nc2ccc3nc(C)cc(N)c3c2)c1OC`, the half-inhibitory concentration (IC50) in experiment [1] and in experiment [2] was greater than 100 µM throughout.

For `COc1ccccc1CC(=O)Nc1ccc2nc(C)cc(N)c2c1`, the IC50 in experiment [1] and in experiment [2] was greater than 100 µM in each case.

Consider `COc1ccc(/C=C/C(=O)Nc2ccc3nc(C)cc(N)c3c2)cc1`, for which the IC50 is 55 µM in experiment [1] and greater than 100 µM in experiment [2].

With `Cc1cc(N)c2cc(NC(=O)Cc3ccccc3)ccc2n1`, the IC50 in experiment [1] and in experiment [2] was greater than 100 µM throughout.

For `Cc1cc(N)c2cc(NC(=O)c3cc4ccccc4o3)ccc2n1`, the IC50 in experiment [1] is 90 µM; in experiment [2], greater than 100 µM.

For `COc1ccsc1CCC(=O)Nc1ccc2nc(C)cc(N)c2c1`, the IC50 in experiment [1] and in experiment [2] was greater than 100 µM each time.

As for `Cc1cc(N)c2cc(NC(=O)COc3ccc(OCc4ccccc4)cc3)ccc2n1`, the half-inhibitory concentration (IC50) in experiment [1] is 33 µM; in experiment [2], greater than 100 µM; in experiment [3], greater than 100 µM; in experiment [4], greater than 100 µM.

With `Cc1cc(N)c2cc(NC(=O)CCc3ccc(F)cc3)ccc2n1`, the IC50 in experiment [1] and in experiment [2] was greater than 100 µM throughout.

With `Cc1cc(N)c2cc(NC(=O)c3ccc(-c4cccnc4)cc3)ccc2n1`, the IC50 is 43 µM in experiment [1], 23 µM in experiment [2] and greater than 100 µM in experiment [3].

As to `CCCOc1ccccc1CCC(=O)Nc1ccc2nc(C)cc(N)c2c1`, the IC50 in experiment [1] and in experiment [2] was greater than 100 µM in each case.

With `Cc1cc(N)c2cc(NC(=O)c3ccc(-c4cnc5ccccc5c4)cc3)ccc2n1`, the 50% inhibitory concentration (IC50) was 3 µM in experiment [1], greater than 100 µM in experiment [2], 11 µM in experiment [3] and 78 µM in experiment [4].

`Cc1cc(N)c2cc(NC(=O)Nc3ccc(F)cc3)ccc2n1`: the IC50 in experiment [1] was 95 µM; in experiment [2], 32 µM.

Consider `COc1ccc2[nH]c(C(=O)Nc3ccc4nc(C)cc(N)c4c3)cc2c1`, for which the half-maximal inhibitory concentration (IC50) in experiment [1] is 44 µM; in experiment [2] it was 35 µM; in experiment [3], greater than 100 µM.

For `Cc1cc(N)c2cc(NC(=O)Cc3ccc4c(c3)OCO4)ccc2n1`, the half-inhibitory concentration (IC50) in experiment [1] and in experiment [2] was greater than 100 µM in each case.

For `COc1cc(Br)ccc1CCC(=O)Nc1ccc2nc(C)cc(N)c2c1`, the IC50 was 58 µM in experiment [1] and greater than 100 µM in experiment [2].

Turning to `CCOC(=O)c1ccc(NC(=O)Nc2ccc3nc(C)cc(N)c3c2)cc1`, the values for the IC50 in experiment [1] and in experiment [2] were 87 µM and 51 µM, respectively.

On to `Cc1cc(N)c2cc(NC(=O)c3ccc(N4CCOCC4)cc3)ccc2n1`, for which the results for the IC50 in experiment [1] and in experiment [2] were greater than 100 µM and 27 µM, respectively.

In the case of `Cc1cc(N)c2cc(NC(=O)CCc3ccccc3OC(=O)c3ccccc3)ccc2n1`, the IC50 in experiment [1] and in experiment [2] was greater than 100 µM throughout.

On to `Cc1cc(N)c2cc(NC(=O)CCc3ccccc3Cl)ccc2n1`, for which the IC50 in experiment [1] and in experiment [2] was greater than 100 µM throughout.

`COc1ccc(NC(=O)Nc2ccc3nc(C)cc(N)c3c2)cc1`: the half-inhibitory concentration (IC50) in experiment [1] was greater than 100 µM; in experiment [2], 41 µM.

Turning to `COc1ccccc1CNC(=O)Nc1ccc2nc(C)cc(N)c2c1`, the IC50 in experiment [1] and in experiment [2] was greater than 100 µM each time.

As for `Cc1cc(N)c2cc(NC(=O)c3ccco3)ccc2n1`, the figures for the half-maximal inhibitory concentration (IC50) in experiment [1] and in experiment [2] were greater than 100 µM and 47 µM, respectively.

As for `COc1ccc(Cl)cc1CCC(=O)Nc1ccc2nc(C)cc(N)c2c1`, the concentration for half-maximal inhibition (IC50) in experiment [1] and in experiment [2] was greater than 100 µM each time.

As to `Cc1cc(N)c2cc(NC(=O)c3ccc(-c4ccccc4)cc3)ccc2n1`, the IC50 in experiment [1] is 48 µM; in experiment [2], greater than 100 µM; in experiment [3] it was greater than 100 µM.

Regarding `CCOc1ccccc1CCC(=O)Nc1ccc2nc(C)cc(N)c2c1`, the IC50 in experiment [1] and in experiment [2] was greater than 100 µM in each case.

Turning to `Cc1cc(N)c2cc(NC(=O)c3cccc(-c4ccc(N(C)C)cc4)c3)ccc2n1`, the figures for the IC50 in experiment [2] and in experiment [3] were 69 µM and greater than 100 µM, respectively.

Regarding `Cc1cc(N)c2cc(NC(=O)c3cccnc3)ccc2n1`, the 50% inhibitory concentration (IC50) in experiment [1] and in experiment [2] was greater than 100 µM throughout.

The values are drawn from ChEMBL document CHEMBL3098056, “Small molecule inhibitors of anthrax lethal factor toxin” (Bioorg Med Chem, 2014).
